Screening results (PubChem)
Diaph inh CS = inhibits diaphorase or chemically oxidizes, flagging diaphorase assay artifacts; diaphorase resazurin-to-resorufin fluorescence, NADH, 16 min; bacterial (C. kluyveri) enzyme, not human; inhibition, % at 20 µM; actives 0.69% (n = 190,000); AID 1217;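 active = primary screen inhibition at 20 µM above a set limit, cut at about 50% in these data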
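material = Clostridium kluyveri diaphorase enzyme | amount = 0.14 U/mL diaphorase, enzyme working solution | schedule = incubation 16 min, room temperature | detection = fluorescence of resorufin formed from resazurin, Ex 544/Em 590 nm | benchmarks = positive control minus NADH, DMSO neutral control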
G6PDH CS = L. mesenteroides G6PDH inhibition counter-screen. Purified L. mesenteroides G6PDH, diaphorase/resazurin coupled fluorescence, 45 min. inhibition, % at 5 µM. actives 0.12% (n = 200,000)
Diaph act CS = diaphorase activation or chemical reduction counter-screen. actives 0.005% (n = 190,000). activation factor at 20 µM. Diaphorase/resazurin coupled assay, resorufin fluorescence, 16 min; hits give high values; 1 = vehicle wells, 0 = NADH-free wells. AID 1229;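 active = diaphorase activity raised at least twofold by the compound at 20 µM; inactive = activation factor below 2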
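System – purified diaphorase enzyme from Clostridium kluyveri · Input – enzyme 0.07 U/mL final · Also added – final NADH 0.114 mM, resazurin 0.1 mM · Measured by – fluorescence of resorufin, 544 nm excitation, 590 nm emission · Timing – 16 min enzyme reaction, ambient temperature · Measure – resorufin increase flagging diaphorase activators or reducers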
L major viab = reduces viability of Leishmania major promastigotes; actives 9% (n = 200,000); inhibition, % at 10 µM; resazurin fluorescence viability;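 note: promastigotes grown with compound for 44 hours at 28 °C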
WT yeast gro inh = growth inhibition of WT yeast, mitochondrial fusion screen | actives 2.1% (n = 190,000) | inhibition, % at 10 µM | mitochondrial fusion phenotypic screen, WT strain; in the data active = inhibition above about 58%; tested in S. cerevisiae
Large screens that a line does not name were inactive. Hits are enriched below; roughly 11% of the tested compounds scored in any of these assays. Cut-off read from the data, not from the text of the source, unless noted: active = inhibition above about 50%; inactive = the rest.

COc1ccc(/C=C/C(=O)NC(=S)Nc2ccccc2C(=O)NC2CCCCC2)cc1	L major viab 91.1
CC(=O)c1cccc(S(=O)(=O)N(CCCO)Cc2cc3ccc(C)cc3[nH]c2=O)c1	none
CCc1cccc(C)c1NC(=O)COC(=O)c1c2c(nc3ccccc13)/C(=C\c1cccs1)CCC2	none
COc1ccc([N+](=O)[O-])cc1NC(=O)COC(=O)c1ccccc1C(=O)c1ccccc1	L major viab 92
CC(=O)Nc1ccc(NC2(C)C(=O)c3ccccc3C2=O)cc1	none
c1coc(-c2nc(-c3ccco3)c(-c3ccco3)nc2-c2ccco2)c1	Diaph inh CS 94.1
CC(C)OC(=O)c1cc(NC(=S)Nc2ccc([N+](=O)[O-])cc2)cc(C(=O)OC(C)C)c1	L major viab 100
CCC(=NCc1ccc(Cl)c(Cl)c1)c1nc(-c2ccco2)oc1O	WT yeast gro inh 66.6
C=CCn1c(=O)c2ccccc2n2c(SCC(=O)Nc3sc(C(=O)N(CC)CC)c(C)c3C(=O)OCC)nnc12	none
S=C(NCCCN1CCOCC1)NCCCN1CCOCC1	none
CCOC(=O)c1c(N)sc(C(=O)OCCOC)c1C	none
COc1ccccc1NC(=S)N(Cc1cccs1)C1CCCC1	WT yeast gro inh 75
C/C(=N\NC(=O)CN(c1ccccc1Br)S(C)(=O)=O)c1ccc2c(c1)OCCO2	L major viab 51
CCCCCCn1c(N2CCN(c3ccccc3)CC2)nc2c1c(=O)n(C)c(=O)n2C	WT yeast gro inh 66
COc1cccc(C(=O)C2CCCN(C/C=C/c3ccccc3OC)C2)c1 (configuration not stated)	none
Cc1cc(-c2cccc([N+](=O)[O-])c2)nc2ccc3ccccc3c12	none
CCCOc1ccccc1C1C(C(=O)OC)=CN(C(C)C)C=C1C(=O)OC	L major viab 100.0
Cc1ccc(C)c(OCc2nc3ccc(S(=O)(=O)Nc4c(C)n(C)n(-c5ccccc5)c4=O)cc3[nH]2)c1	none
Cc1nc2oc3c(NCC4CCCO4)ncnc3c2c2c1COC(C)(C)C2 (configuration not stated)	none
CCCCC(CC)C1OCC(CN2CCCC2)O1 (configuration not stated)	L major viab 84.2
OC1CCCN(Cc2ccc3c(c2)Cc2ccccc2-3)C1 (configuration not stated)	L major viab 72.8
COc1ccccc1N(CC(O)Cn1c(C)nc2ccccc21)S(=O)(=O)c1ccccc1 (configuration not stated)	none
CCc1ccc(-c2cc(C(=O)N3N=C(C(F)F)CC3(O)C(F)F)c3ccccc3n2)cc1 (configuration not stated)	L major viab 71, WT yeast gro inh 80
CCc1ccccc1N(C(=O)CCC(=O)Nc1cc(C)on1)C(C(=O)NC1CCCC1)c1ccco1 (configuration not stated)	none (no result: L major viab, WT yeast gro inh)
CC(C)CC(NC(=O)c1ccccc1NC(=O)c1ccccc1)C(=O)O (configuration not stated)	none
CN(C)CCNc1nc2c(c(=O)[nH]c(=O)n2C)n1CC(O)COc1ccc(Cl)cc1 (configuration not stated)	none
CC(=O)N=c1sc2c3ccccc3ccc2n1C	L major viab 63.4
COc1ccc(S(=O)(=O)N(C)CC(=O)Nc2ccc(C)cc2)cc1OC	Diaph inh CS 65
CCOCCn1c(N2CCN(c3ccccc3)CC2)nc2c1c(=O)n(C)c(=O)n2C	none
CC(/C=C/c1ccco1)=N/NC(=O)OC(C)(C)C	none
Cc1ccc(CNC(=O)c2ccc([N+](=O)[O-])o2)cc1	L major viab 76
COc1cccc(NC(=O)COC(=O)CCS(=O)(=O)c2ccc(C)cc2)c1	none
CN(C)CCN(C)Cc1ccc2c(c1)Cc1ccccc1-2	none (no result: L major viab, WT yeast gro inh)
COc1ccc(CN(CCC(c2ccc(F)cc2)C2CCOC(C)(C)C2)C(=O)c2ccco2)cc1 (configuration not stated)	none
CCC12CN(C(=O)c3ccc(C)cc3)CC(CC)(CN(C(=O)c3ccc(C)cc3)C1)C2=O	L major viab 52
NNC(=O)c1ccc(O)cc1O	none
Cc1cc(C2(c3ccc(O)c(C)c3)C(=O)Nc3ccccc32)ccc1O	L major viab 93
COc1ccc(Br)cc1/C=C/C(=O)c1ccc(NC(C)=O)cc1	L major viab 100, WT yeast gro inh 84
Cc1nc(N2CCN(c3ccccc3)CC2)c2c3c(sc2n1)CCC3	WT yeast gro inh 74 (no result: L major viab)
CCN(CC)Cc1c(O)ccc2c([N+](=O)[O-])c(C)n(-c3ccc(OC)cc3)c12	L major viab 69
CC(C)c1cc(NC(=O)c2ccccc2)cc(C(C)C)c1O	none
CCn1cc(C(=O)Nc2ccc3c(c2)OCCO3)c2cc(OC)c(OC)cc2c1=O	L major viab 51
Cc1ccc(N(CC(=O)N2CCc3ccccc32)S(=O)(=O)c2cccs2)cc1	none
